Cl transport mod – KCC2 cotransporter modulators, thallium flux, primary screen, cell-based, HEK293 KCC2, FluoZin-2 fluorescence, MLSMR; Solute carrier family 12 member 5 (Homo sapiens), Q9H2X9; KCC2 cells, thallium flux FluoZin-2 fluorescence; B-score of Tl+ flux slope (higher = more flux/activation; lower = inhibition) at 10 µM; 190,000 tested, 2.2% active;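 active means thallium flux slope and its plate-corrected score both differing from the plate sample mean at a set confidence after two filtering rounds, in either direction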;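 further: slope of fluorescence scaled to starting intensity during 10 to 20 s after thallium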
hERG rescue – hERG rescue from dofetilide block, primary screen, cell-based, CHO-hERG, FluxOR thallium flux, dofetilide IC70 | Voltage-gated inwardly rectifying potassium channel KCNH2 (Homo sapiens), Q12809 | activation (rescue from dofetilide block), less the hit threshold, % at 10 µM | dofetilide IC70 present | AID 1511, 2009 | 310,000 tested, 0.51% active;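 active means activation above the mean of controls blocked by dofetilide plus 5 SD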;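 further: thallium influx through hERG after potassium depolarization seen as dye fluorescence rise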
KCNQ1 block – inhibitors of human KCNQ1 channel, primary screen, cell-based, thallium flux, high-throughput; 310,000 tested, 1.3% active; B-score at 10 µM; Potassium voltage-gated channel subfamily KQT member 1 (Homo sapiens), P51787; CHO-K1 KCNQ1, FluxOR thallium flux fluorescence; hits give high values;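 active means compounds whose thallium flux B-score, printed positive for inhibition, exceeds three library SD while starting fluorescence stays within three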;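 further: channel opened by potassium depolarization with thallium stimulus after 20 min compound exposure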
KCNK3 inh – human KCNK3 channel inhibitors, primary screen, CHO cells, FluxOR thallium flux, B-score; FluxOR fluorescence; hits give low values; B-score at 10 µM; 340,000 tested, 0.84% active;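 active means B-score under library mean minus 4 SD, starting fluorescence ratio at most library mean plus 5 SD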;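 further: more negative B-score means stronger inhibition of thallium flux through KCNK3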
KCNK9 inh – KCNK9 potassium channel inhibitors, primary screen, HEK293 cells, thallium flux; FluxOR thallium flux fluorescence; hits give low values; 310,000 tested, 1.2% active; AID 488922, 2010; Potassium channel subfamily K member 9 (Homo sapiens), Q9NPC2; B-score at 10 µM;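 active means ratio B-score over 3 SD below the library mean, with starting fluorescence within 5 SD of its mean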;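 further: negative B-score means less thallium flux so channel inhibition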
KCNQ1 act – potentiators or activators of KCNQ1 channel, primary screen, cell-based, thallium flux, high-throughput; CHO-K1 KCNQ1, thallium flux FluxOR fluorescence; hits give high values; B-score at 10 µM; 310,000 tested, 0.35% active;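 active means fluorescence ratio B-score, a plate-corrected score, at least three library SD, with initial intensity B-score within 5 SD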
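Doses: Single concentration per compound, DMSO matched to controls | Test system: KCNQ1-transfected CHO-K1 cells | Timing: 90 min dye loading and 20 min compound exposure, both at room temperature | Measured by: Kinetic FluxOR thallium fluorescence, 10-s 1-Hz baseline, 110-s post-stimulus read | Medium: Assay buffer with matched DMSO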
KCC2 sec1 – KCC2 modulators in sodium-free buffer, confirmation, cell-based, HEK293 KCC2, thallium flux, secondary assay. shares compounds with Cl transport mod. 3,700 tested, 15% active. FluoZin2 fluorescence; hits give high values. normalised thallium flux (F/F0 slope) at 10 µM;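 active means thallium flux slope above the same plate's solvent-only control mean plus 3 SD; inconclusive means the two replicate wells disagree; inactive means no significant difference from solvent-only control wells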
KCC2 bumet counter – thallium flux persisting under bumetanide in KCC2 cells, confirmation, counter-screen for KCC2 modulator project, cell-based, HEK293 KCC2, FluoZin2, secondary assay 3; 3,700 tested, 49% active; AID 1714, 2009; shares compounds with Cl transport mod; HEK293-KCC2 + bumetanide/ouabain; hits give high values; normalized thallium flux at 10 µM;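 active means thallium entry rate above the same plate's blocked-transporter control wells by more than 3 SD; inconclusive means the two repeat wells disagree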;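 further: raw slope of fluorescence over initial fluorescence between 10 and 20 s after thallium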
KCC2 secondary2 – KCC2 modulators without ouabain present, confirmation, cell-based, HEK293 KCC2, thallium flux, FluoZin2, secondary assay 2 | 3,700 tested, 23% active | shares compounds with Cl transport mod | normalized thallium flux at 10 µM | thallium flux FluoZin2 fluorescence; actives lie on both sides; F/F0 rise rate, 10–20 s post-thallium;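 active means thallium flux slope more than 3 SD above or below the plate's solvent-only control mean, mostly below; inconclusive means the two repeat wells disagreed; inactive means no significant shift from solvent-only controls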;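 further: raw slope with 0.1% DMSO as baseline and bumetanide as block control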
HEK counter1 – thallium flux modulation in parental HEK cells, confirmation, counter-screen for KCC2 modulator project, cell-based, counterscreen 1. shares compounds with Cl transport mod. HEK293 parental cells, thallium flux FluoZin2, ouabain; baseline-ratio fluorescence slope, 10–20 s after thallium. thallium flux rate (normalised fluorescence) at 10 µM. 3,700 tested, 46% active. AID 1716, 2009;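 active means thallium flux rate significantly above the same plate's solvent-only control wells, beyond their mean plus 3 SD; inconclusive means the two replicate wells gave conflicting results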
KCC2 retest ouab – KCC2 inhibitors and activators, ouabain retest, confirmation, HEK-KCC2 cells; shares compounds with Cl transport mod; HEK293-KCC2, thallium flux FluoZin2 fluorescence; bidirectional: low = inhibitor, high = activator; raw Tl+ flux slope (below DMSO = inhibition, above = activation) at 10 µM; 3,700 tested, 48% active; AID 1717, 2009;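 active means thallium flux slope beyond 3 SD from same-plate DMSO control mean in most replicates, usually higher, sometimes lower; inconclusive means repeat tests gave conflicting results; inactive means no significant difference from controls in most replicates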;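 further: slope of initial-normalized fluorescence between seconds 10 and 20 after thallium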
HEK counter2 – native HEK Tl+ uptake effects, second counter-screen – HEK cells, counterscreen 2, counter-screen for KCC2 modulator project, confirmation; shares compounds with Cl transport mod; HEK293 parental, thallium flux FluoZin-2 fluorescence slope; thallium flux slope at 10 µM; 3,700 tested, 33% active;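 active means thallium flux slope above the same plate's solvent-control mean plus 3 SD in both duplicate wells; inconclusive means duplicate wells that disagreed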;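 further: run without ouabain in cells lacking the KCC2 cotransporter; slope of fluorescence scaled to its starting value between 10 and 20 s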
KCNK9 block conf – KCNK9 potassium channel inhibitors, confirmation, HEK293 cells, thallium flux, duplicate; shares compounds with KCNK9 inh; FluxOR thallium flux fluorescence; inhibition, % at 10 µM; 4,900 tested, 43% active; AID 492992, 2010;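 active means thallium signal inhibited by more than 5 SD of the compound-free buffer control wells, on both duplicate plates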;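 further: 0% = assay buffer control wells without compound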
Kir21 sel – mouse Kir2.1 channel inhibition, confirmation, selectivity assay for KCNK9 modulator project, cell-based, HEK293, thallium flux | 4,900 tested, 4% active | shares compounds with KCNK9 inh | inhibition, % at 10 µM | Kir2.1 cells, FluxOR thallium flux fluorescence;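 active means thallium signal drop more than 5 SD beyond the mean of the no-compound control wells, seen in both duplicate plates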;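 further: signal is fluorescence rise after thallium addition divided by baseline fluorescence; plate controls were assay buffer only for no effect and full block by chlorpromazine control for full effect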
HEK293 Tl ctr – thallium flux in non-induced HEK293 cells, confirmation, counter-screen for KCNK9 inhibitor project, cell-based, second counter screen, non-induced KCNK9-HEK293; shares compounds with KCNK9 inh; FluxOR thallium flux; inhibition, % at 10 µM; 4,900 tested, 40% active; AID 492997, 2010;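 active means thallium signal drop beyond 5 SD of the untreated control mean, on both duplicate plates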;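 further: plate controls were buffer only IC0 wells for no effect and SID17386958 at its maximal inhibitory level for full effect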
Starred values were filed as active, the others as inactive. An excerpt weighted towards active compounds, which were near 4.1% of everything screened.

How did CCC(C)(C)n1nnnc1C(c1ccc2ncccc2c1)N1CCN(c2nc3ccccc3s2)CC1 (stereo not drawn) do in these assays?
hERG rescue: -7.0; KCNQ1 block: inactive; KCNK3 inh: inactive; KCNK9 inh: -14.9*; KCNQ1 act: inactive; KCC2 sec1: 0.00845; KCC2 bumet counter: 0.00617; KCC2 secondary2: 0.0312; HEK counter1: 0.00702; KCC2 retest ouab: 0.0157*; HEK counter2: 0.0109; KCNK9 block conf: 47.0%*; Kir21 sel: inactive; HEK293 Tl ctr: 45.0%*

Results for CCOC(=O)c1c(C)[nH]c(C(=O)COC(=O)C2(C)CC2(Cl)Cl)c1C (stereo not drawn) ?
hERG rescue: -6.9; KCNQ1 block: inactive; KCNK3 inh: inactive; KCNK9 inh: -17.4*; KCNQ1 act: inactive; KCC2 sec1: 0.00715; KCC2 bumet counter: 0.00421; KCC2 secondary2: 0.0285; HEK counter1: 0.0073; KCC2 retest ouab: 0.0174; HEK counter2: 0.0101; KCNK9 block conf: inactive; Kir21 sel: inactive; HEK293 Tl ctr: inactive

How did COc1cccc(CN(C)C(=O)c2cc(COc3c(F)cccc3F)on2)c1 do in these assays?
hERG rescue: -10.3; KCNQ1 block: inactive; KCNK3 inh: inactive; KCNK9 inh: inactive; KCNQ1 act: inactive; KCC2 sec1: 0.00698; KCC2 bumet counter: 0.00372; KCC2 secondary2: 0.0246*; HEK counter1: inconclusive; KCC2 retest ouab: 0.0141*; HEK counter2: 0.00895; KCNK9 block conf: inactive; Kir21 sel: inactive; HEK293 Tl ctr: inactive

What do the screens show for `O=C(Nc1ccccc1-c1nnc(SCc2ccccc2)o1)c1ccccc1`?
hERG rescue: -16.7; KCNQ1 block: inactive; KCNK3 inh: inactive; KCNK9 inh: inactive; KCNQ1 act: inactive; KCNK9 block conf: inactive; Kir21 sel: inactive; HEK293 Tl ctr: inactive

What do the screens show for `Oc1ccc(N=Nc2ccc3c(c2)OCCO3)c2cccnc12`?
Cl transport mod: 24*; hERG rescue: -9.8; KCNQ1 block: inactive; KCNK3 inh: inactive; KCNK9 inh: inactive; KCNQ1 act: 55*; KCC2 sec1: 0.0106; KCC2 bumet counter: 0.0374*; KCC2 secondary2: 0.0327; HEK counter1: 0.0608*; KCC2 retest ouab: 0.0391*; HEK counter2: 0.0145*; KCNK9 block conf: inactive; Kir21 sel: inactive; HEK293 Tl ctr: inactive

High-throughput results (PubChem BioAssay)
